Measurements as given in PubChem BioAssay.
Active and inactive are the calls of the source.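 The calls were made as follows, unless noted: active = fluorescence slope after compound addition differing from the mean of all tested samples at 99.7% confidence, mostly higher but some lower; inactive = the rest.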

What was measured:
[1] = inhibitors of TNFa-induced NFkB p65 translocation, primary screen, imaging, HUVEC, MLSMR starter and 10KST1 sets (AID 438;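 active = inhibition above 20% together with a positive visual image hit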;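 also: compound added about 3h40 before a 20 min TNFalpha stimulation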;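 as to inhibition: signal is the nuclear over cytoplasmic p65 intensity ratio per well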); conditions: HUVEC TNFa-induced p65 nuclear translocation; cell count: measured here: nuclei count (cytotoxicity indicator), at 2.08 µM; inhibition: at 2 µM, stronger effect = higher value, 0% TNFa-plus-vehicle, 100% no-TNFa wells
[2] = reduction of polyQ htt aggregates in cells – imaging, exon1htt(103Q)mCFP cells, high-content imaging, primary screen (AID 483;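 active = visual image review flags a hit and inhibition of aggregation exceeds 20%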;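 also: compound exposure lasted 3 days before fixation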;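 as to nuclei count: percent of the per-plate median nuclei count of sample wells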); conditions: exon1htt(103Q)mCFP cell line, aggregate imaging, at 2 µM; inhibition of aggregation: stronger effect = higher value; nuclei count: measured here: cell count, toxicity
[3] = endothelial E-selectin expression blockers – imaging, HUVEC, immunofluorescence, MLSMR starter and 10KST1 sets, primary screen (AID 487;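 active = visually confirmed hit in the image check and inhibition above 20%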;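 as to inhibition: signal is fraction of cell area covered by stained E-selectin grains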;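 as to nuclei count: 100% = median nuclei count of all wells on the same plate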); conditions: HUVEC TNFalpha-induced E-selectin immunofluorescence imaging, at 2 µM; inhibition: stronger effect = higher value; nuclei count: measured here: cell number, toxicity
[4] = molecular target: Voltage-gated potassium channel subunit beta-2 (Rattus norvegicus) (UniProt P62483); assay: inhibitors of rat Kvbeta2 reductase activity – biochemical, NADPH fluorescence, primary screen (AID 622;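 active = fluorescence slope higher than the sample average by over 3 SD, cut at about -0.22 in these data, passing the limit was not always enough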;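 also: slope of raw intensity against log time taken from 70 to 1610 s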); conditions: recombinant KvBeta, 4-cyanobenzaldehyde reduction, at 10 µM, stronger effect = higher value
[5] = molecular target: Voltage-gated potassium channel subunit beta-2 (Rattus norvegicus) (UniProt P62483); assay: enhancers of rat Kvbeta2 NADPH turnover – biochemical, NADPH fluorescence, primary screen (AID 623;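 active = NADPH fluorescence slope more negative than the mean of all samples by about 3 SD, 99.7% confidence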;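 also: fluorescence intensity change per second fitted from 20 to 320 s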); conditions: Recombinant KvBeta, NADPH fluorescence decrease slope, 10 min; at 10 µM; stronger effect = lower value
[6] = molecular target: Muscarinic acetylcholine receptor M4 (Homo sapiens) (UniProt P08173); assay: M4-linked GIRK flux change, two-sided – cell-based, HEK293 M4/GIRK, thallium flux, BTC-AM, M4 allosteric agonist project, primary screen (AID 625); conditions: at 10 µM, actives lie on both sides;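 also: thallium influx through GIRK channels coupled to M4 in HEK293 cells with BTC-AM dye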
Procedure, shortened: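 Assay system: HEK293 cells with M4 receptor and GIRK channels / Controls: carbachol and DMSO controls / Schedule: 1 h dye loading, 2 min kinetic read / Technique: kinetic fluorescence with BTC-AM dye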

[7] = blockers of RIG-like receptor reporter activation – cell-based, Sendai virus stimulus, luciferase, 10K MLSCN set, TLR/RLR signaling modifier project, primary screen (AID 602276;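 active = inhibition at or above 50% at 10 µM; inactive = inhibition below 50%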;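 also: firefly luciferase from ISG56 promoter only with Renilla not read in this screen; 0% = Sendai virus plus DMSO and 100% = medium plus DMSO without virus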); conditions: HEK293 RL24 IRF3 luciferase reporter, at 10 µM, stronger effect = higher value
[8] = TLR3 IRF3 reporter activation blockers – cell-based, poly I:C stimulus, luciferase, 10K MLSCN set, primary screen (AID 602277;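 active = inhibition of the reporter signal at or above 50%; inactive = inhibition below 50%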); conditions: HEK293-TLR3 RL24 IRF3 luciferase reporter, at 10 µM, stronger effect = higher value

Muscarinic acetylcholine receptor M4 (Homo sapiens), sequence (P08173 whole entry, looked up): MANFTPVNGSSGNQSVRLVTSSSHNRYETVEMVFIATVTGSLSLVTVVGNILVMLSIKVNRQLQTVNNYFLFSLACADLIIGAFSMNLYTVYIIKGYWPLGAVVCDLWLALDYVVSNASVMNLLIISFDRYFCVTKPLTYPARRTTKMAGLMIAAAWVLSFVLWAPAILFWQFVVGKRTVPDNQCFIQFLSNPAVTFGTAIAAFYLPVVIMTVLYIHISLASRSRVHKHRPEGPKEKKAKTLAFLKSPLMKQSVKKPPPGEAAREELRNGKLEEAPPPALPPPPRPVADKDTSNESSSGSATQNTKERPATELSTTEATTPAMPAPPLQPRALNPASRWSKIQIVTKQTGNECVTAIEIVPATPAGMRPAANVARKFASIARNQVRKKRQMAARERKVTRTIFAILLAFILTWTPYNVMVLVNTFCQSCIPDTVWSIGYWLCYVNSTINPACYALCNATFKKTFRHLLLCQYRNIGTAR
Voltage-gated potassium channel subunit beta-2 (Rattus norvegicus), sequence (P62483 whole entry, looked up): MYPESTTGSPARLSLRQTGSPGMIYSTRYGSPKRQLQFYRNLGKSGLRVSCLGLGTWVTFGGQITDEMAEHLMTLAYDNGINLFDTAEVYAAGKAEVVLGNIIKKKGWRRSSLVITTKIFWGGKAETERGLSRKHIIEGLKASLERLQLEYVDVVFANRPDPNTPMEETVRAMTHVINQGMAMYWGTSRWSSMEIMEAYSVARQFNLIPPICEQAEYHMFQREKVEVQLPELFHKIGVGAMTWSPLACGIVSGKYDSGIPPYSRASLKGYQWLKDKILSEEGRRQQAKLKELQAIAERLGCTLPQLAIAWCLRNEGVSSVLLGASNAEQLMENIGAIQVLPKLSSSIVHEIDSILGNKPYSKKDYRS

SMILES	cell count [1]	inhibition [1]	inhibition of aggregation [2]	nuclei count [2] [%]	inhibition [3]	nuclei count [3] [%]	fluorescence slope [4]	NADPH fluorescence slope [5]	fluorescence slope [6]	inhibition [7]	inhibition [8]
Cc1ccc(Cl)cc1NC(=O)CSc1nnc(C)n1-c1ccccc1	783	-5.4% (inactive)	-28.9% (inactive)	100	-16% (inactive)	96	-0.551 (inactive)	-4.3e-05 (inactive)	0.00502 (inactive)	21.8% (inactive)	23.3% (inactive)
C=CCn1cnc2c(NCc3ccccc3)ncnc21	387	-13.3% (inactive)	3% (inactive)	98.8	20.4% (inactive)	142	-0.587 (inactive)	3.1e-05 (inactive)	0.00713 (inactive)	-54.3% (inactive)	-89% (inactive)
Cc1ccc(NC(=O)Cn2cccc2)cc1Cl	655	-12.9% (inactive)	7% (inactive)	115	-4.1% (inactive)	103	-0.324 (inactive)	-5.7e-05 (inactive)	0.00925 (inactive)	8.59% (inactive)	-12.8% (inactive)
CCCCCOC(=O)CSc1nnc(-c2cc(OC)c(OC)c(OC)c2)o1	747	-21.6% (inactive)	16.3% (inactive)	116	-73.6% (inactive)	119	-0.363 (inactive)	-3.4e-05 (inactive)	0.00542 (inactive)	3.74% (inactive)	10.4% (inactive)
O=C(Nc1nc(-c2ccc(S(=O)(=O)N3CCCCCC3)cc2)cs1)c1cccs1	368	15% (inactive)	-6.4% (inactive)	115	-30.6% (inactive)	122	-0.53 (inactive)	-2.4e-05 (inactive)	0.0134 (active)	10.4% (inactive)	3.6% (inactive)
O=C(Cn1cccc1C(=O)c1ccccc1)NCCN1CCOCC1	505	12.5% (inactive)	-9.1% (inactive)	114	25% (inactive)	98.8	-0.583 (inactive)	-1.2e-05 (inactive)	0.00604 (inactive)	0.991% (inactive)	12.8% (inactive)
O=S(=O)(NCc1ccco1)c1cccc2cccnc12	336	0% (inactive)	-18.3% (inactive)	111	-65.9% (inactive)	103	-0.551 (inactive)	-1.2e-05 (inactive)	0.00492 (inactive)	13.3% (inactive)	13% (inactive)
COc1ccc(Br)cc1C(=O)Nc1nnn(C)n1	383	6.7% (inactive)	5.6% (inactive)	102	17% (inactive)	106	-0.51 (inactive)	4.6e-05 (inactive)	0.00661 (inactive)	-19.5% (inactive)	-34.7% (inactive)
CCCCN(CCCC)C(=O)CN(C)S(=O)(=O)c1ccc2c(c1)n(C)c(=O)c(=O)n2C	354	-5.1% (inactive)	-10.5% (inactive)	88.3	-75.3% (inactive)	121	-0.466 (inactive)	-4.4e-06 (inactive)	0.00642 (inactive)	11.1% (inactive)	22.5% (inactive)
CC(=O)N1CCC2(CC1)CC(=O)c1cc(OCC(=O)NCc3ccco3)ccc1O2	376	6.6% (inactive)	-16.2% (inactive)	113	-143% (inactive)	97.8	-0.253 (inactive)	1.5e-05 (inactive)	0.00743 (inactive)	-7.82% (inactive)	2.06% (inactive)
COc1ccc(OC)c(Nc2cc(-c3ccccc3)nc(N)n2)c1	423	9.2% (inactive)	-34.6% (inactive)	0.5	-25.1% (inactive)	115	-0.548 (inactive)	4.9e-06 (inactive)	0.00508 (inactive)	46.6% (inactive)	86.6% (active)
COc1cccc(NS(=O)(=O)c2cc(C)sc2C)c1	311	-5.7% (inactive)	3.3% (inactive)	93	-57% (inactive)	113	-0.467 (inactive)	-1.8e-05 (inactive)	0.00503 (inactive)	3.14% (inactive)	24.9% (inactive)
COc1cccc(-c2nc(-c3ccc(NC(=O)Cc4ccccc4OC)cc3)no2)c1	429	-1.8% (inactive)	-12.3% (inactive)	95.4	-68.2% (inactive)	116	-0.561 (inactive)	-1.4e-06 (inactive)	0.0119 (active)	13% (inactive)	-45.2% (inactive)
CCOC(=O)N1CCC(NC(=O)c2ccc3c(c2)N(C)CCS3)CC1	368	-0.7% (inactive)	17.8% (inactive)	113	-131% (inactive)	126	-0.0303 (active)	1.7e-06 (inactive)	0.00744 (inactive)	13% (inactive)	21.9% (inactive)
CCOC(=O)c1c(C)oc2ccc(O)c(CN3CCCCC3)c12	376	-0.9% (inactive)	-42.7% (inactive)	102	-90.5% (inactive)	81.7	-0.383 (inactive)	2.5e-05 (inactive)	0.00399 (inactive)	17.3% (inactive)	31.7% (inactive)
CC1(C)Cc2noc(N)c2C(C)(C)N1OC(=O)c1ccccc1	322	2.4% (inactive)	1.8% (inactive)	99	-48.1% (inactive)	126	-0.463 (inactive)	1.8e-05 (inactive)	0.00527 (inactive)	-2.74% (inactive)	5.08% (inactive)
CCOC(=O)C1CCN(C(=O)CSc2cc(=O)n(CC)c3ccccc23)CC1	378	2.2% (inactive)	-0.2% (inactive)	110	-26.1% (inactive)	111	-0.629 (inactive)	6.5e-05 (inactive)	0.00567 (inactive)	-0.518% (inactive)	38.8% (inactive)
COC(=O)c1cn(C(=O)OC)c2ccccc12	447	-2.7% (inactive)	10.2% (inactive)	108	-17.8% (inactive)	108	-0.593 (inactive)	-8.8e-05 (inactive)	0.00446 (inactive)	13.8% (inactive)	10.5% (inactive)
Cn1c(COc2ccccc2)nnc1SCC(=O)Nc1ccc(N2CCOCC2)c(Cl)c1	497	-6.9% (inactive)	-10.9% (inactive)	102	-6.4% (inactive)	102	-0.477 (inactive)	-6.6e-05 (inactive)	0.00548 (inactive)	13.5% (inactive)	17.5% (inactive)
CCc1ccccc1NC(=O)CSc1nc2n[nH]c(C)c2c(=N)n1-c1ccc(OC)cc1	453	17.4% (inactive)	-1.3% (inactive)	104	41.3% (inactive)	103	-0.47 (inactive)	-4.8e-05 (inactive)	0.00766 (inactive)	15.1% (inactive)	20.3% (inactive)
CCOC(=O)c1ccc(NS(=O)(=O)c2ccc(SC)cc2)cc1	643	-9% (inactive)	4.8% (inactive)	89	-21.6% (inactive)	88.3	-0.48 (inactive)	-4.9e-05 (inactive)	0.00382 (inactive)	13.8% (inactive)	16.1% (inactive)
CCCSc1nc2c(c(=O)[nH]c(=O)n2C)n1CCc1ccccc1	413	11.9% (inactive)	0.6% (inactive)	107	-76.3% (inactive)	110	-0.507 (inactive)	-3.4e-05 (inactive)	0.00465 (inactive)	17.9% (inactive)	4.39% (inactive)
CCCCc1cc(=O)oc2c(CN3CCCC3)c(O)c(Cl)cc12	531	-12.6% (inactive)	-16.7% (inactive)	46.6	26.1% (inactive)	89.4	-0.00586 (active)	0 (inactive)	0.00532 (inactive)	20% (inactive)	19.7% (inactive)
CN1CCc2nc(SCC(=O)Nc3ccc(F)cc3)c(C#N)cc2C1	646	-14.8% (inactive)	-16.9% (inactive)	101	-75.1% (inactive)	101	-0.456 (inactive)	0.000133 (inactive)	0.00558 (inactive)	-24.5% (inactive)	-52.9% (inactive)
O=C(c1cccc(Cl)c1)N1CCN(Cc2ccncc2)CC1	702	3.1% (inactive)	1.7% (inactive)	106	-87.8% (inactive)	109	-0.537 (inactive)	0.000145 (inactive)	0.00543 (inactive)	3.71% (inactive)	7.08% (inactive)
Cc1noc(NS(=O)(=O)c2ccc(NC(=O)CCC3CCCC3)cc2)c1C	472	2.1% (inactive)	-12.2% (inactive)	83.5	-147% (inactive)	115	-0.557 (inactive)	-1.2e-05 (inactive)	0.00725 (inactive)	19.6% (inactive)	11.2% (inactive)
CCCCNC(=O)CN(C1CCCCC1)S(C)(=O)=O	422	1.2% (inactive)	-3.6% (inactive)	99.8	-22.8% (inactive)	103	-0.551 (inactive)	1.8e-07 (inactive)	0.0049 (inactive)	16.6% (inactive)	14.9% (inactive)
CCN(CC)S(=O)(=O)c1ccc2c(c1)c(=O)c(C(=O)NCCOC)cn2C	203	6.9% (inactive)	2.8% (inactive)	100	-24.6% (inactive)	112	-0.231 (inactive)	-3.4e-05 (inactive)	0.00464 (inactive)	19.3% (inactive)	15.8% (inactive)
